MPTP inh: permeability transition pore inhibition. 360,000 tested, 1.4% active. inhibition, % at 10 µM. isolated mouse mitochondria, Ca2+ swelling absorbance, 30 min;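 active = inhibition of 50% or more, scaled per plate between neutral and stimulator controls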;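 also: 0% = DMSO wells given calcium and 100% = 1 mM EGTA wells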
MC4R barr agon: agonists of human melanocortin 4 receptor (MC4R) beta-arrestin; P32245; AID 540308; activation, % at 8.9 µM; 360,000 tested, 0.98% active; U2OS MC4R beta-arrestin complementation, luminescence; percent of melanotan II response, DMSO zero;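 active = activation above a per-plate cutoff, the mean activation of sample wells on that plate plus 3 SD, cut at about 8% in these data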
SMARCA2 act: increases SMARCA2 function in MMTV reporter cells | MG213 cells, MMTV-luciferase reporter, dexamethasone, overnight | activation, % at 9.1 µM | 370,000 tested, 1% active | AID 652017; in the data active = activation above about 7.8%;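 also: 0% = vehicle wells and 100% = reference activator wells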
ATG4B inh: blocks human ATG4B protease cleavage of LC3 substrate; Q9Y4P1; ATG4B cleavage of LC3-PLA2, NBD-HPC fluorescence, 1 h; inhibition, % at 8.33 µM; 340,000 tested, 0.51% active; in the data active = inhibition above about 40%
Target sequence (Q9Y4P1 whole entry, looked up): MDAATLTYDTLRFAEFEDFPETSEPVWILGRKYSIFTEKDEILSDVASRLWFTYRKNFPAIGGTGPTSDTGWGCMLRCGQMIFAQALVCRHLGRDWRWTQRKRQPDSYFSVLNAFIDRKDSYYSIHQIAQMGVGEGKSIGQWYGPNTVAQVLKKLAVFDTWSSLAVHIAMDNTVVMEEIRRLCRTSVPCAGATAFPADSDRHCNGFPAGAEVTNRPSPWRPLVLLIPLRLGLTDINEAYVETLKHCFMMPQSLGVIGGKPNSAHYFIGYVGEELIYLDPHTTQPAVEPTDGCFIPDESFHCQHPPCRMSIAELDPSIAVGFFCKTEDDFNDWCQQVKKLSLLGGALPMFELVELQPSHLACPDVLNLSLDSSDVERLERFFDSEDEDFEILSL
MC4R antagonist: antagonists of human melanocortin 4 receptor (MC4R) | P32245 | 360,000 tested, 0.48% active | MC4R-expressing cells, MTII-stimulated cAMP, LANCE TR-FRET | inhibition, % at 6.5 µM | AID 540295;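 active = inhibition above its plate's cutoff, the mean of tested wells on that plate plus 3 SD, cut at about 29% in these data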;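 also: 0% = Melanotan II alone and 100% = Melanotan II plus saturating MCL0020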
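Assay system: U2OS cells stably expressing human melanocortin 4 receptor (MC4R) / Dosing: 6.5 µM / Timing: compound 30 min, challenge 1 h, detection 1 h / Measured by: Eu-cAMP/anti-cAMP TR-FRET, emission 671 nm / Replicates: singlicate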
MPTP counter: Rhodamine 123 counter-screen of mitochondrial pore hits | shares compounds with MPTP inh | isolated mitochondria, membrane potential, Rhodamine 123 fluorescence | inhibition, % at 10 µM | 5,000 tested, 78% active; in the data active = inhibition above about 22%;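 also: 0% = DMSO vehicle and 100% = positive control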
MPTP abs DR: dose response confirmation of mitochondrial permeability transition pore inhibitors | shares compounds with MPTP inh | isolated mitochondria swelling, absorbance | IC50, µM | 780 tested, 58% active; in the data active = IC50 below about 20 µM
MPTP counter DR: MPTP inhibitor counter-screen activity, dose response | shares compounds with MPTP inh | isolated mitochondria counterscreen, fluorescence read-out | IC50, µM | 780 tested, 49% active | AID 651564; in the data active = IC50 below about 80 µM
Starred values were filed as active, the others as inactive; i = inactive; nt = no result shown. Only some compounds are listed: those with a hit (about 4.1% of all), similar ones and a draw of the others.

SMILES	MPTP inh	MC4R barr agon	SMARCA2 act	ATG4B inh	MC4R antagonist	MPTP counter	others
COc1ccc(OC)c(CN2C(=O)COc3ccccc3C2c2nnnn2C2CCCC2)c1 (centres undefined)	nt	nt	2	nt	nt	nt
COc1ccc(C(=O)Nc2ccc(Cl)c(S(=O)(=O)Nc3ccccc3OC)c2)cc1	55*	0	-5	-6	16	70*
CCCCNC(=O)C1CCCN1C(=O)Nc1ccc(Cl)cc1 (centres undefined)	nt	nt	-3	nt	nt	nt
Clc1ccc(COc2cccc(CNCc3ccncc3)c2)cc1	68*	-2	-7	4	1	85*
CC(C)CNS(=O)(=O)CC1NCc2cc3c(cc21)OCO3 (centres undefined)	nt	nt	-3	nt	nt	nt
O=C(O)CSc1nc2ccccc2s1	0	2	-2	-6	-4	nt
CCOc1ccc(CN2CCN(CC(O)Cn3c4ccccc4c4ccccc43)CC2)cc1 (centres undefined)	-1	-1	1	-8	5	nt
CC(C)c1ccc(NC(=O)CSc2nc3ncccc3[nH]2)cc1	4	1	-2	-3	-2	nt
c1ccc(Cn2ccc3ccc(-c4ccc5ccn(Cc6cccc(-c7ccsc7)c6)c5c4)cc32)cc1	nt	nt	-2	nt	nt	nt
CCOc1ccc(S(=O)(=O)c2c(C(=O)c3ccc(C)cc3)cnc3cc4c(cc23)OCCO4)cc1	0	-1	-4	-5	9	nt
Brc1ccc(N2O[C@H]3C=C[C@@H]2C3)nc1	nt	nt	2	nt	nt	nt
C/C(=N/NS(=O)(=O)c1ccc(C)cc1)c1c(O)c2ccccc2oc1=O	33	0	6	-8	1	nt
COc1cccc(NC(=O)Nc2c(-c3ccc(C(F)(F)F)cc3)nc3ncccn23)c1	nt	nt	3	nt	nt	nt
COc1ccc(NC(=O)N(C)C[C@@H]2OCCCC[C@@H](C)Oc3ccc(NS(C)(=O)=O)cc3C(=O)N([C@H](C)CO)C[C@@H]2C)cc1	nt	nt	-2	nt	nt	nt
O=C(Nc1cccc(C(F)(F)F)c1)c1sc(Cl)nc1C(F)(F)F	83*	0	-3	-3	21	77*
COc1ccc(C2=C/C(=C\c3cccc(OC(C)=O)c3)C(=O)O2)cc1	57*	1	-2	-3	-3	60*
Cc1ccc(NC(=O)c2ccc(Cl)c(N3C(=O)C=CC3=O)c2)cc1	84*	-1	5	-4	55*	86*
COc1ccc(-c2cn(Cc3ccc(C(=O)NCc4ccc(C)cc4)cc3)c(C(C)N)n2)cc1 (centres undefined)	75*	0	2	-12	10	-20	MPTP abs DR=10*;MPTP counter DR=>80
CCOC(=O)c1c(NC(=O)C2CCCCC2)sc2c1CCN(CC)C2	58*	6	-2	1	0	-9	MPTP abs DR=15*;MPTP counter DR=>80
COc1cccc(-c2nc(NC3CCCC3)c3ccccc3n2)c1O	1	0	-2	0	21	nt
COC(=O)[C@]12C[C@H](CC(=O)N3CCN(C(=O)C4CC4)CC3)C(=O)N(Cc3ccccc3)C1=C[C@H](C1CCCC1)O[C@@H]2C	nt	nt	0	nt	nt	nt
CCOC(=O)C1(Cc2cccc(OC)c2)CCN(C/C=C/c2ccc(OC)cc2)CC1	80*	2	-5	0	-2	79*
CC(C)CN1C(=S)SC(C)(C)C1n1oc(=O)n(-c2ccc(Cl)cc2)c1=O (centres undefined)	88*	3	nt	9	0	95*
CCOC(=O)[C@@H]1[C@H]2COc3ccccc3[C@H]2N2C(=O)N(c3ccc(C(F)(F)F)cc3)C(=O)[C@]12C	95*	0	0	-6	7	118*
CCCCCCn1c(NCC)nc2c1c(=O)n(C)c(=O)n2C	56*	-1	-6	6	-3	86*
SMILES	MPTP inh	MC4R barr agon	SMARCA2 act	ATG4B inh	MC4R antagonist	MPTP counter	others
CCOc1ccccc1OCCCCCc1c(C)n[nH]c1C	81*	4	-6	-16	9	47*
CCc1ccc(Cn2c(=O)n(Cc3ccc(C(=O)NCCCOC)cc3)c(=O)c3ccccc32)cc1	nt	nt	1	nt	nt	nt
Cc1cccc(OCC(C)CN2CCC(C(O)(c3ccccc3)c3ccccc3)CC2)c1 (centres undefined)	nt	nt	-6	nt	nt	nt
N=c1n(Cc2ccccc2)c2ccccc2n1CC(O)COc1ccc(Cl)cc1Cl (centres undefined)	74*	6	-4	1	2	16
COc1cccc(CN(C)[C@H]2C[C@H]3c4[nH]c5ccccc5c4CCN3C[C@H]2[C@H](C)O)c1OC	nt	nt	2	nt	nt	nt
Cc1cccc(NC(=S)NCCC(c2ccccc2)c2ccccc2)c1	87*	2	-4	33	8	100*
C[C@H](CO)N1C[C@H](C)[C@H](CN(C)C(=O)Nc2cccc3ccccc23)Oc2ncc(Br)cc2C1=O	nt	nt	-2	nt	nt	nt
CCc1ccc(N2C(=O)CN(Cc3ccccc3)C2=S)cc1	-1	0	1	12	12	nt
COC(=O)[C@]12C[C@H](CC(=O)NCc3cccc(C(F)(F)F)c3)C(=O)N(Cc3ccco3)C1=C[C@H](COCc1ccccc1)O[C@@H]2C	nt	nt	0	nt	nt	nt
COc1ccc(C(=O)Nc2ccccc2C(=O)Nc2ccccc2)cc1	1	-2	0	nt	4	nt
Cc1ccc(C)c(NC(=O)C2C(c3ccccc3)C2(Cl)Cl)c1 (centres undefined)	76*	6	-2	11	7	89*
O=C(Nc1ccc(Cl)c(Cl)c1)OCc1cccnc1	90*	-2	-5	-13	3	95*
CC(C)CNC(=S)N1CCN(c2nc(-c3ccc(Cl)cc3)cs2)CC1	45	2	-2	3	8	nt
CN1C(=O)C(N=Nc2ccc([N+](=O)[O-])cc2)SC1=S (centres undefined)	112*	-1	3	-1	1	69*
CC1CCc2c(sc(NC(=S)NC(=O)c3ccccc3)c2C#N)C1 (centres undefined)	66*	0	6	-2	-7	70*
Cc1ccc(C(NC(=O)NC(C)c2ccccc2)C(Cl)(Cl)Cl)cc1F (centres undefined)	76*	2	-2	-7	10	83*
N#CCC(=O)NCCCOC(=O)Nc1ccc(Cl)c(Cl)c1	79*	0	1	-11	1	86*
COC(=O)C1=C(C)N(C)C(=NCc2ccc3c(c2)OCO3)NC1c1cccc(C(F)(F)F)c1 (centres undefined)	nt	nt	-8	nt	nt	nt
CCN(CC)S(=O)(=O)c1ccc(C)c(C(=O)Oc2cccc(-c3cnc4ccccc4n3)c2)c1	3	1	-1	0	-4	nt
Cc1oc(-c2cccc(Cl)c2)nc1CN1CCC(C(=O)NCCCN2CC(C)CC(C)C2)CC1 (centres undefined)	14	-2	nt	-5	2	nt
CN(/N=C/c1cc([N+](=O)[O-])ccc1O)c1ccccc1	57*	1	-1	-12	-3	66*
Cc1ccc(NC(=O)NCc2ccncc2)cc1Cl	63*	-2	2	4	9	79*
OC(c1ccc(F)c(F)c1)c1ncc(-c2ccc(Cl)cc2)[nH]1 (centres undefined)	5	3	0	nt	6	nt
Cc1cc(NC(=O)c2sccc2C)n(-c2nc3ccccc3[nH]2)n1	2	-1	3	-11	-15	nt
COCCN1Cc2cc(C(=O)OC)c3c(c2C1=O)c1ccccc1n3S(=O)(=O)c1ccc(OC)cc1	nt	nt	-1	nt	nt	nt
O=S1(=O)C=CCN1Cc1cn(Cc2ccccc2)nn1	nt	nt	0	nt	nt	nt

Assay outcomes (PubChem)
